We go through 20 molecules from ChEMBL document CHEMBL1128514, “9-substituted acridine derivatives with long half-life and potent antitumor activity: synthesis and structure-activity relationships” (J Med Chem, 1995).

Broadly, the IC50 is the concentration needed to halve the response being measured. A higher IC50 goes with a need for much substance.

“And” between values parts separate entries of the source, which are not always exact repeats. Identical values can stand only once.

One experiment addresses DNA topoisomerase II (Homo sapiens, UniProt P11388+Q02880). Nature of the experiment: In vitro 50% inhibition of topoisomerase II mediated k-DNA decatenation. Type of experiment: protein assay.
In a further experiment the test system is HL-60. Nature of the experiment: In vitro cytotoxicity against human leukemic HL-60 cell line. Format: functional, cell-based. The method in brief:
(§1)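 Growth inhibition over 72 h by XTT tetrazolium microculture assay with phenazine methosulfate-XTT for 6 h at 37 °C. Absorbance read at 450 and 630 nm. Six to seven concentrations per compound; IC50 from median-effect plot.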

The test system of the next experiment is L1210. Nature of the experiment: The compound was tested for the cytotoxicity against L1210 cell lines. Type of experiment: functional, cell-based. The conditions noted are these: Mus musculus. Summed up: as §1
For a further experiment, the system named is CCRF S-180. Nature of the experiment: The compound was tested for the cytotoxicity against S180 cell lines. Type of experiment: functional, cell-based. The conditions noted are these: Mus musculus. The method in brief: as §1
In another experiment the test system is CEM-VLB. The experiment is described as follows: The compound was tested for the cytotoxicity against human leukemic CEM/VBL cell lines. Type of experiment: functional, cell-based.
In the next experiment the test system is CCRF-CEM. The experiment is described as follows: The compound was tested for the cytotoxicity against human leukemic CCRF-CEM cell lines. Format: functional, cell-based.
The nature of experiment [1]: The compound was tested for the cytotoxicity DC-3F cell lines. The conditions noted are these: Cricetulus griseus, DC3F. Format: functional, cell-based.
The next experiment concerns DC3F/AD-II. Nature of the experiment: The compound was tested for the cytotoxicity against human leukemic DC-3F/ADII cell lines, activity is expressed as IC50 values. Type of experiment: functional, cell-based. The conditions noted are these: Cricetulus griseus.
The test system of a further experiment is CEM-VM1. The experiment is described as follows: The compound was tested for the cytotoxicity against human leukemic CEM/VM-1 cell lines. Format: functional, cell-based.
Experiment [2] has as its system Mus musculus. The experiment is described as follows: The compound (7.5 mg/kg, ip) was tested for change in average weight of BDF2 mice bearing B16 melanoma. Type of experiment: functional. Summed up:
(§2)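 BD2F1 female mice, 19-21 g, carrying subcutaneous tumor brei (0.2 mL); compounds in DMSO given ip once daily × 5 starting day 3. Average body weight change (g) taken on day 14. Five mice per dose; untreated and DMSO-vehicle controls.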

In experiment [3] the test system is Mus musculus. Nature of the experiment: The compound (7.5 mg/kg, ip) was tested for change in average weight of BDF2 mice bearing Lewis lung carcinoma. Format: functional. The method in brief:
as §2

The species named for experiment [4] is Mus musculus. The experiment is described as follows: Average tumor volume of the B-16 melanoma. Type of experiment: functional. The method in brief:
(§3)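 BD2F1 female mice, 19-21 g, given subcutaneous 0.2 mL solid tumor brei; dosed ip in DMSO daily for 5 days from day 3 (AHMA 7.5-10 mg/kg, VP-16 10, m-AMSA 5 mg/kg). Tumor volume on day 14 as length × width × width/2 (mm3), expressed as T/C versus untreated. Five mice per dose; DMSO-only group included; two experiments.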

Experiment [5] is filed under the species Mus musculus. Nature of the experiment: Average tumor volume of the E0771 mammary adenocarcinoma,. Type of experiment: functional. The method in brief: as §3
The species named for experiment [6] is Mus musculus. The experiment is described as follows: Average tumor volume of the Lewis lung carcinoma. Type of experiment: functional. The method in brief: as §3
The test system of experiment [7] is Mus musculus. The experiment is described as follows: The compound (7.5 mg/kg, ip) was tested for change in average weight of BDF2 mice bearing E0771 mammary adenocarcinoma. Type of experiment: functional. The method in brief:
as §2

Experiment [8] has as its system Mus musculus. The experiment is described as follows: The compound (10 mg/kg, ip) was tested for change in average weight of BDF2 mice bearing B16 melanoma.
Experiment [9] deals with Mus musculus. Nature of the experiment: The compound ( ip) was tested for change in average weight of BDF2 mice bearing E0771 mammary adenocarcinoma.
The test system of experiment [10] is Mus musculus. The experiment is described as follows: The compound (10 mg/kg, ip) was tested for change in average weight of BDF2 mice bearing Lewis lung carcinoma.

Consider `COc1ccc2c(Sc3ccc(COC(=O)NC(C)C)cc3)c3ccccc3nc2c1`, for which the half-inhibitory concentration (IC50) on DNA topoisomerase II was over 100000 nM; in the experiment on HL-60 it was 1550 nM.
For `O=C(O)CCC(=O)Nc1cc(COC(=O)CCC(=O)O)cc(Nc2c3ccccc3nc3ccccc23)c1`, the 50% inhibitory concentration (IC50) was over 100000 nM at DNA topoisomerase II, 4300 nM with HL-60, 990 nM in the experiment on L1210 and 1830 nM in the experiment on CCRF S-180.
In the case of `COc1ccc2c(Oc3ccc(COC(=O)NC(C)C)cc3)c3ccccc3nc2c1`, the IC50 against DNA topoisomerase II was over 100000 nM; with HL-60, 420 nM.
For `OCc1ccc(Oc2c3ccccc3nc3ccccc23)cc1` the same measures were over 100000 nM and 12800 nM.
For `CC(C)NC(=O)OCc1ccc(Sc2c3ccccc3nc3ccccc23)cc1` the same measures were 50000 nM and 2830 nM.
For `CNC(=O)OCc1ccc(Sc2c3ccccc3nc3cc(OC)ccc23)cc1` the same measures were over 100000 nM and 2710 nM.
On to `CC(=O)CCC(=O)Nc1cc(COC(=O)CCC(C)=O)cc(Nc2c3ccccc3nc3ccccc23)c1`, for which the IC50 on DNA topoisomerase II was under 1000 nM; in the experiment with HL-60, 15 nM; in the experiment with L1210, 98 nM; in the experiment on CCRF S-180, 97 nM.
`CNC(=O)OCc1ccc(Oc2c3ccccc3nc3ccccc23)cc1`: the IC50 turned out to be 20000 nM at DNA topoisomerase II and 680 nM in the experiment on HL-60.
For `CNC(=O)OCc1ccc(Sc2c3ccccc3nc3ccccc23)cc1`, the 50% inhibitory concentration (IC50) stood at 20000 nM against DNA topoisomerase II and 1960 nM with HL-60.
For `OCc1ccc(Sc2c3ccccc3nc3ccccc23)cc1` the same measures were over 100000 nM and 3330 nM.
Regarding `COc1ccc2c(Sc3ccc(CO)cc3)c3ccccc3nc2c1`, the values for the IC50 against DNA topoisomerase II and with HL-60 were 50000 nM and 1830 nM, respectively.
The corresponding values for `CC(C)NC(=O)OCc1ccc(Oc2c3ccccc3nc3ccccc23)cc1` are 20000 nM and 1490 nM.
Take `CNC(=O)OCc1ccc(Oc2c3ccccc3nc3cc(OC)ccc23)cc1`: the half-inhibitory concentration (IC50) came to 50000 nM against DNA topoisomerase II and 950 nM in the experiment on HL-60.
For the molecule `Nc1cc(CO)cc(Nc2c3ccccc3nc3ccccc23)c1`, the 50% inhibitory concentration (IC50) with CEM-VLB is 3790 nM; in the experiment on CCRF-CEM, 263 nM; in [1], 5 nM; with DC3F/AD-II it was 54 nM; against DNA topoisomerase II, 1000 nM; in the experiment with L1210 it was 16 nM. For the same molecule, the IC50 amounted to 30 nM with CCRF S-180 and 1600 nM with CEM-VM1.
For the molecule `COc1ccc2c(Oc3ccc(CO)cc3)c3ccccc3nc2c1`, the IC50 on DNA topoisomerase II amounted to 20000 nM; with HL-60 it was 1040 nM.
For the molecule `O=C(O)CCC(=O)Nc1cc(CO)cc(Nc2c3ccccc3nc3ccccc23)c1`, the IC50 against DNA topoisomerase II turned out to be 20000 nM; in the experiment on HL-60 it was 5000 nM; in the experiment on L1210 it was 330 nM; with CCRF S-180, 1070 nM.
Regarding `CC(=O)OCc1cc(N)cc(Nc2c3ccccc3nc3ccccc23)c1`, the results for the IC50 in the experiment on HL-60 and with L1210 were 28 nM and 34 nM, respectively.
Regarding `CC(=O)Nc1cc(CO)cc(Nc2c3ccccc3nc3ccccc23)c1`, the IC50 is 18 nM in the experiment with HL-60 and 28 nM in the experiment on L1210.
On to `CC(=O)CCC(=O)Nc1cc(CO)cc(Nc2c3ccccc3nc3ccccc23)c1`, for which the IC50 against DNA topoisomerase II is under 1000 nM; in the experiment on HL-60, 25 nM; with L1210, 45 nM; with CCRF S-180 it was 70 nM.
In turn, `Cl.Nc1cc(CO)cc(Nc2c3ccccc3nc3ccccc23)c1` displayed an IC50 in the experiment with HL-60 of 25 nM. Further, the AWC with Mus musculus [2] is -0.3 g; in the experiment on Mus musculus [3] it was 0.1 g; in the experiment with Mus musculus [7], 0.6 g; in the experiment on Mus musculus [8] it was -1.9 g; with Mus musculus [9], 0.6 g; with Mus musculus [10] it was -0.4 g. Also, the T/C is 0.23 and 0.18 in the experiment listed under Mus musculus [4]; 0.13 and 0.14 in the experiment listed under Mus musculus [5]; 0.55 and 0.23 in the experiment filed under Mus musculus [6].
